The source made the active and inactive calls. The calls are words filed in the database; no cut-off is given here.
Experiments:
Rattus norvegicus [1] = assay: Acute toxicity in Sprague-Dawley rat assessed as motor impairment at 100 mg/kg, ip after 4 hrs; format: organism-based; parameters: dose 100 mg/kg, route intraperitoneal; settings: in vivo
Procedure, shortened: (§1)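 Male albino Sprague Dawley rats, two per dose, given test compound i.p. as a suspension in 0.5% methyl cellulose. Behaviour was closely observed and recorded over 4 h to detect acute motor impairment. Values are scored as animals toxic over animals tested at each time point.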

Rattus norvegicus [2] = assay: Acute toxicity in Sprague-Dawley rat assessed as motor impairment at 100 mg/kg, ip after 2 hrs; format: organism-based; parameters: dose 100 mg/kg, route intraperitoneal; settings: in vivo; procedure, shortened: as §1
Rattus norvegicus [3] = assay: Acute toxicity in Sprague-Dawley rat assessed as motor impairment at 100 mg/kg, ip after 1 hr; format: organism-based; parameters: dose 100 mg/kg, route intraperitoneal; settings: in vivo; procedure, shortened: as §1
Rattus norvegicus [4] = assay: Acute toxicity in Sprague-Dawley rat assessed as motor impairment at 100 mg/kg, ip after 0.5 hrs; format: organism-based; parameters: dose 100 mg/kg, route intraperitoneal; settings: in vivo; procedure, shortened: as §1
Rattus norvegicus [5] = assay: Acute toxicity in Sprague-Dawley rat assessed as motor impairment at 100 mg/kg, ip after 0.25 hrs; format: organism-based; parameters: dose 100 mg/kg, route intraperitoneal; settings: in vivo; procedure, shortened: as §1
Mus musculus [6] = species on record: Mus musculus; assay: Protective index, ratio of TD50 for albino CF-1 mouse to ED50 for albino CF-1 mouse assessed as protection against 6 Hz psychomotor seizure; format: functional
Procedure, shortened: (§2)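 Protection index = TD50 (rotorod, mice, i.p.) divided by ED50 from MES or 6 Hz test, each at its time of peak effect.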

Mus musculus [7] = species on record: Mus musculus; assay: Protective index, ratio of TD50 for albino CF-1 mouse to ED50 for albino CF-1 mouse assessed as protection against maximal electroshock-induced seizures; format: functional; procedure, shortened: as §2
Mus musculus [8] = assay: Anticonvulsant activity in ip dosed albino CF-1 mouse assessed as protection against 6 Hz psychomotor seizure after 0.25 hrs by minimal clonic seizure test; format: functional; settings: albino CF-1, ip
Procedure, shortened: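 Quantitative 6 Hz test in male CF-1 mice dosed i.p.; 32 mA for 3 s via corneal electrodes at time of peak effect; ED50 with 95% confidence interval, slope and standard error reported.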

[9] = Neurotoxicity in ip dosed albino CF-1 mouse assessed as motor impairment after 8 hrs by rotarod test; format: toxicity, organism-based; settings: in vivo, read-out: ID50
Mus musculus [10] = assay: Anticonvulsant activity in ipp dosed albino CF-1 mouse assessed as protection against subcutaneous metrazol-induced seizures after 1 hr; format: functional; settings: albino CF-1, sc
Mus musculus [11] = assay: Anticonvulsant activity in ip dosed albino CF-1 mouse assessed as protection against maximal electroshock-induced seizures after 1 hr; format: functional; settings: albino CF-1, ip
Mus musculus [12] = assay: Anticonvulsant activity in albino CF-1 mouse assessed as protection against 6 Hz psychomotor seizure at 100 mg/kg, ip after 4 hrs by minimal clonic seizure test; format: functional, organism-based; parameters: dose 100 mg/kg
Procedure, shortened: (§3)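 Male CF-1 mice (18–25 g), i.p. 100 mg/kg in 0.5% methyl cellulose suspension; 6 Hz corneal stimulation, 32 mA for 3 s, four mice per time point. Protected if no minimal clonic phase with stereotyped automatistic behaviour.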

Mus musculus [13] = assay: Anticonvulsant activity in albino CF-1 mouse assessed as protection against 6 Hz psychomotor seizure at 100 mg/kg, ip after 2 hrs by minimal clonic seizure test; format: functional; procedure, shortened: as §3
Mus musculus [14] = assay: Anticonvulsant activity in albino CF-1 mouse assessed as protection against 6 Hz psychomotor seizure at 100 mg/kg, ip after 1 hr by minimal clonic seizure test; format: functional; settings: route intraperitoneal; procedure, shortened: as §3
Mus musculus [15] = assay: Anticonvulsant activity in albino CF-1 mouse assessed as protection against 6 Hz psychomotor seizure at 100 mg/kg, ip after 0.5 hrs by minimal clonic seizure test; format: functional; procedure, shortened: as §3
Mus musculus [16] = assay: Anticonvulsant activity in albino CF-1 mouse assessed as protection against 6 Hz psychomotor seizure at 100 mg/kg, ip after 0.25 hrs by minimal clonic seizure test; format: functional; settings: route intraperitoneal; procedure, shortened: as §3
Mus musculus [17] = assay: Anticonvulsant activity in albino CF-1 mouse assessed as protection against maximal electroshock-induced seizures at 300 mg/kg, ip after 0.5 hrs; format: functional, organism-based; parameters: dose 300 mg/kg
Procedure, shortened: (§4)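 Male CF-1 mice (18–25 g), i.p. in 0.5% methyl cellulose at 30, 100 and 300 mg/kg; MES: 60 Hz, 50 mA, 0.2 s through tetracaine-primed corneal electrodes; protection = abolished hind limb tonic extension. Value given as minimum dose active in half or more of mice.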

Mus musculus [18] = assay: Anticonvulsant activity in ip dosed albino CF-1 mouse assessed as dose required to protect against maximal electroshock-induced seizures after 2 hrs; format: functional; procedure, shortened: as §4
Mus musculus [19] = assay: Anticonvulsant activity in ip dosed albino CF-1 mouse assessed as dose required to protect against maximal electroshock-induced seizures after 4 hrs; format: functional; procedure, shortened: as §4
Mus musculus [20] = assay: Anticonvulsant activity in albino CF-1 mouse assessed as protection against subcutaneous metrazol-induced seizures at 300 mg/kg, ip after 0.5 hrs; format: functional, organism-based; parameters: dose 300 mg/kg
Procedure, shortened: (§5)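 Male CF-1 mice, i.p. at 30, 100, 300 mg/kg in 0.5% methyl cellulose; metrazol dose convulsing 97% of animals injected s.c. in midline neck fold, mice isolated and watched 30 min; protected if no 3–5 s clonic spasm episode of limbs, jaws or vibrissae.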

Mus musculus [21] = assay: Anticonvulsant activity in albino CF-1 mouse assessed as protection against subcutaneous metrazol-induced seizures at 300 mg/kg, ip after 4 hrs; format: functional, organism-based; parameters: dose 300 mg/kg; procedure, shortened: as §5
Mus musculus [22] = assay: Neurotoxicity in albino CF-1 mouse assessed as motor impairment at 300 mg/kg, ip after 0.5 hrs by rotarod test; format: toxicity, organism-based; parameters: dose 300 mg/kg, route intraperitoneal; settings: in vivo
Procedure, shortened: (§6)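 Minimal motor impairment in male CF-1 mice by rotorod after i.p. dosing; toxic if animal falls off rotating rod 3 times within 1 min. Screen doses 30, 100, 300 mg/kg; quantitative TD50 (95% confidence interval) determined at time of peak effect.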

Mus musculus [23] = assay: Neurotoxicity in albino CF-1 mouse assessed as motor impairment at 300 mg/kg, ip after 4 hrs by rotarod test; format: toxicity, organism-based; parameters: dose 300 mg/kg, route intraperitoneal; settings: in vivo; procedure, shortened: as §6
Rattus norvegicus [24] = assay: Anticonvulsant activity in Sprague-Dawley rat assessed as protection against maximal electroshock-induced seizures at 30 mg/kg, po after 0.25 hrs; format: functional, organism-based; parameters: dose 30 mg/kg
Procedure, shortened: (§7)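 Male Sprague Dawley rats (100–150 g; 115–150 g in text), compound suspended in 0.5% methyl cellulose, given orally; MES challenge: 60 Hz alternating current, 150 mA, 0.2 s via corneal electrodes primed with 0.5% tetracaine HCl electrolyte. Protection = abolition of hind limb tonic extension; four rats per time point, scored as number protected.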

Rattus norvegicus [25] = assay: Anticonvulsant activity in Sprague-Dawley rat assessed as protection against maximal electroshock-induced seizures at 30 mg/kg, po after 0.5 hrs; format: functional, organism-based; parameters: dose 30 mg/kg; procedure, shortened: as §7
Rattus norvegicus [26] = assay: Anticonvulsant activity in Sprague-Dawley rat assessed as protection against maximal electroshock-induced seizures at 30 mg/kg, po after 1 hr; format: functional, organism-based; parameters: dose 30 mg/kg; procedure, shortened: as §7
Rattus norvegicus [27] = assay: Anticonvulsant activity in Sprague-Dawley rat assessed as protection against maximal electroshock-induced seizures at 30 mg/kg, po after 4 hrs; format: functional, organism-based; parameters: dose 30 mg/kg; procedure, shortened: as §7
Rattus norvegicus [28] = assay: Neurotoxicity in Sprague-Dawley rat assessed as motor impairment at 30 mg/kg, po after 0.25 hrs by rotarod test; format: toxicity, organism-based; parameters: dose 30 mg/kg, route oral; settings: in vivo
Rattus norvegicus [29] = assay: Neurotoxicity in Sprague-Dawley rat assessed as motor impairment at 30 mg/kg, po after 0.5 hrs by rotarod test; format: toxicity, organism-based; parameters: dose 30 mg/kg, route oral; settings: in vivo
Rattus norvegicus [30] = assay: Neurotoxicity in Sprague-Dawley rat assessed as motor impairment at 30 mg/kg, po after 1 hr by rotarod test; format: toxicity, organism-based; parameters: dose 30 mg/kg, route oral; settings: in vivo
Rattus norvegicus [31] = assay: Neurotoxicity in Sprague-Dawley rat assessed as motor impairment at 30 mg/kg, po after 2 hrs by rotarod test; format: toxicity, organism-based; parameters: dose 30 mg/kg, route oral; settings: in vivo
Rattus norvegicus [32] = assay: Neurotoxicity in Sprague-Dawley rat assessed as motor impairment at 30 mg/kg, po after 4 hrs by rotarod test; format: toxicity, organism-based; parameters: dose 30 mg/kg, route oral; settings: in vivo
Rattus norvegicus [33] = assay: Anticonvulsant activity in Sprague-Dawley rat assessed as protection against maximal electroshock-induced seizures at 30 mg/kg, po after 2 hrs; format: functional; procedure, shortened: as §7
Rattus norvegicus [34] = assay: Anticonvulsant activity in Sprague-Dawley rat assessed as protection against pilocarpine-induced status epilepticus at 200 mg/kg, ip; format: functional, organism-based; parameters: dose 200 mg/kg
Procedure, shortened: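 Male albino Sprague Dawley rats (150–180 g) dosed i.p., then challenged with pilocarpine; qualitative screen scored as protection or no protection, seizure severity graded on the Racine scale; N/F and deaths recorded, time taken post first Stage III seizure.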

Rattus norvegicus [35] = assay: Toxicity in Sprague-Dawley rat assessed as change in body weight at 200 mg/kg, ip measured after 24 hrs of clonus of one of the fore limbs seizure stage in protected rat; format: organism-based; parameters: dose 200 mg/kg, route intraperitoneal; settings: in vivo
Procedure, shortened: (§8)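 Male Sprague Dawley rats (150–180 g) dosed i.p. then challenged with pilocarpine; body weight change measured 24 h after first Stage III seizure, split by protected and non-protected rats, given ± S.E.M.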

Rattus norvegicus [36] = assay: Toxicity in Sprague-Dawley rat assessed as change in body weight at 200 mg/kg, ip measured after 24 hrs of clonus of one of the fore limbs seizure stage in non-protected rat; format: organism-based; parameters: dose 200 mg/kg, route intraperitoneal; settings: in vivo; procedure, shortened: as §8
[37] = Octanol-phosphate buffer partition coefficient, log P of the compound at 5 mg, after 24 hrs by UV spectroscopic analysis; format: physicochemical
Procedure, shortened: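 5 mg compound added to 10 mL octanol plus 10 mL phosphate buffer in stoppered tube, mechanically shaken 24 h at room temperature, then left in separating funnel 6 h to equilibrate.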

Rattus norvegicus [38] = assay: Acute toxicity in Sprague-Dawley rat assessed as motor impairment at 300 mg/kg, ip after 0.25 hrs; format: organism-based; parameters: dose 300 mg/kg, route intraperitoneal; settings: in vivo; procedure, shortened: as §1
Rattus norvegicus [39] = assay: Acute toxicity in Sprague-Dawley rat assessed as motor impairment at 300 mg/kg, ip after 0.5 hrs; format: organism-based; parameters: dose 300 mg/kg, route intraperitoneal; settings: in vivo; procedure, shortened: as §1
Rattus norvegicus [40] = assay: Acute toxicity in Sprague-Dawley rat assessed as motor impairment at 300 mg/kg, ip after 1 hr; format: organism-based; parameters: dose 300 mg/kg, route intraperitoneal; settings: in vivo; procedure, shortened: as §1

O=C(N/N=C\c1ccc(Oc2ccc(F)cc2)cc1)c1ccncc1
Activity (Rattus norvegicus [1]): Non-toxic | Activity (Rattus norvegicus [2]): Non-toxic | Activity (Rattus norvegicus [3]): Non-toxic | Activity (Rattus norvegicus [4]): Non-toxic | Activity (Rattus norvegicus [5]): Non-toxic | PI (Mus musculus [6]): 6.44 | PI (Mus musculus [7]): 2.67 | ED50 (Mus musculus [8]): 53.3 mg/kg | TD50 at 8 h [9]: 344 mg/kg | ED50 (Mus musculus [10]): > 250 mg/kg | ED50 (Mus musculus [11]): 128 mg/kg | Activity (Mus musculus [12]): inactive | Activity (Mus musculus [13]): inactive | Activity (Mus musculus [14]): 50% | Activity (Mus musculus [15]): Active | Activity (Mus musculus [16]): 75% | Activity (Mus musculus [17]): inactive | Activity (Mus musculus [18]): 100 mg/kg | Activity (Mus musculus [19]): 300 mg/kg | Activity (Mus musculus [20]): inactive | Activity (Mus musculus [21]): inactive | Activity (Mus musculus [22]): Non-toxic | Activity (Mus musculus [23]): Non-toxic | Activity (Rattus norvegicus [24]): inactive | Activity (Rattus norvegicus [25]): inactive | Activity (Rattus norvegicus [26]): inactive | Activity (Rattus norvegicus [27]): inactive | Activity (Rattus norvegicus [28]): Non-toxic | Activity (Rattus norvegicus [29]): Non-toxic | Activity (Rattus norvegicus [30]): Non-toxic | Activity (Rattus norvegicus [31]): Non-toxic | Activity (Rattus norvegicus [32]): Non-toxic | Activity (Rattus norvegicus [33]): 25% | Activity (Rattus norvegicus [34]): inactive | Activity (Rattus norvegicus [35]): Non-toxic | Activity (Rattus norvegicus [36]): 24.2 g | logP at 24 h [37]: 3.5 | Activity (Rattus norvegicus [38]): Toxic | Activity (Rattus norvegicus [39]): Toxic | Activity (Rattus norvegicus [40]): Toxic
